Screening results (PubChem BioAssay)
RanGTP-Imp inh: inhibitors of RanGTP-importin-beta interaction, primary screen, biochemical, FRET, CFP-Ran, YFP-importin-beta, homogeneous; cell-free CFP-Ran/YFP-importin-beta FRET ratio; inhibition, % (test concentration not listed); hit rate 1.1% among 300,000; AID 2216;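 active = more than half of the replicate wells show a fall in the fluorescence ratio signal beyond about 16%, limit read from the data, passing the limit was not always enough; inconclusive = exactly half of the replicate wells pass the set limit; inactive = fewer than half of replicates pass the limit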;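 also: 0% = DMSO wells and 100% = Ran loaded with GDP instead of GTP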
Runt-CBFb FRET: Runt domain-CBFb interaction inhibition. inhibition, % at 20 µM. hit rate 0.46% among 220,000. Cerulean-Runt/Venus-CBFb FRET ratio 530/480, 1 h;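 active = inhibition over about 50% at 20 µM in the single-dose screen, limit read from the data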;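 also: 0% = DMSO wells and 100% = excess unlabeled CBFb competitor control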
Target sequence (Q01196 whole entry, looked up, the tested form may be a part): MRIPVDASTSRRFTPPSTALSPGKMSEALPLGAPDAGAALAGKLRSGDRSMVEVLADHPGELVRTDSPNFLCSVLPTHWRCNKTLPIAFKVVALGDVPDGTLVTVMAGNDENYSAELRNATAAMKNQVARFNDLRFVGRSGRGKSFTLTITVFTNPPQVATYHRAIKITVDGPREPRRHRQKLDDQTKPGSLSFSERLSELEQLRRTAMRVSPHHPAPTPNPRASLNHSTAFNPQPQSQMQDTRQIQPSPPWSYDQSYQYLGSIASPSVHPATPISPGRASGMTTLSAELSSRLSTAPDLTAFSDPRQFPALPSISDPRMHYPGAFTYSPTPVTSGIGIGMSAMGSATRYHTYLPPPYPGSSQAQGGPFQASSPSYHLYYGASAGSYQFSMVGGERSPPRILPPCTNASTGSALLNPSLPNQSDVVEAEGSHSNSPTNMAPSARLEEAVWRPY
Target sequence (Q13951 whole entry, looked up, the tested form may be a part): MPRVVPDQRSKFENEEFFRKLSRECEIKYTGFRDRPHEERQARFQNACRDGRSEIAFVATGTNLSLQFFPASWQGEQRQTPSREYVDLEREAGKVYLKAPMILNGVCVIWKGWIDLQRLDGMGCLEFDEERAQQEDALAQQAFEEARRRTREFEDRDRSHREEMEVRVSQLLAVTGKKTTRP
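test system = Cerulean-tagged RUNX1 Runt domain (FRET donor) fusion protein | reagent = Venus-CBFb binding partner, 100 nM | incubation = protein complex preformed 1 h, compound exposure 1 h, room temperature, dark | detection = FRET fluorescence | read-out basis = loss of energy transfer signal | controls = 5 µM unlabeled CBFb as full-inhibition high control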
Hck-Nef inh: inhibitors of human Hck kinase activated by Nef. inhibition, % at 20 µM. hit rate 0.68% among 220,000. Recombinant Hck-YEEI plus Nef, Z-Lyte FRET kinase assay. P08631;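 active = Hck-Nef kinase inhibition above about 50%, limit read from the data; inactive = inhibition below that limit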;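 also: 0% = DMSO with Hck plus Nef and 100% = Hck alone without Nef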
Runt-SMMHC FRET: Runt domain-CBFb-SMMHC interaction inhibition; Q01196+Q13951; Cerulean-Runt/Venus-CBFb-SMMHC FRET ratio 530/480, 1 h; inhibition, % at 20 µM; hit rate 0.74% among 220,000; AID 1434;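 active = mean inhibition across duplicate retests at 20 µM reaching about 50%, limit read from the data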;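 also: 0% = DMSO wells and 100% = wells with excess untagged CBFb-SMMHC; inhibitors lower the FRET ratio by blocking Runt binding to CBFb-SMMHC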
YIC counter: counter-screen for RanGTP-importin-beta inhibitors: YIC FRET probe; hit rate 40% among 1,000; IC50, µM; shares compounds with RanGTP-Imp inh; Purified YIC probe, intramolecular FRET ratio YFP/CFP; AID 435026;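 active = fitted half-maximal inhibitory concentration no more than tenfold above the top dose tested; inconclusive = flat fit with 30 to 70% activity, or poor fit; inactive = half-maximal concentration beyond tenfold above the top dose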
Active calls of the source: *; ? = inconclusive; . = not tested or not shown. Only some compounds are listed: those with a hit (about 1.9% of all), similar ones and a draw of the others.

SMILES	RanGTP-Imp inh	Runt-CBFb FRET	Hck-Nef inh	Runt-SMMHC FRET	YIC counter
CC(=O)Nc1ccc(OCC=C(Cl)Cl)cc1	3	0	0	7	.
Cc1ccc2nc(/C(C#N)=C/c3ccccc3C(=O)O)[nH]c2c1	8	.	.	.	.
COc1cc(/C=C/C(=O)c2ccc3c(c2)OCCO3)cc(Br)c1OCC(=O)N(C)C	2	.	.	.	.
CNC(=S)NC1(C)CCS(=O)(=O)C1 (stereo unspecified)	3	-1	14	1	.
Cc1ccccc1NC(=O)CN1C(=O)S/C(=C\c2ccc(-c3cc(C(=O)O)ccc3C)o2)C1=O	-106	11	29	18	.
O=C(c1ccc2c3c(cccc13)CC2)C1CCCN(Cc2cccnc2)C1 (stereo unspecified)	-3	-4	17	-4	.
CC1(C)CCC(=O)C=C1Nc1ccc(F)c(Cl)c1	26*	.	.	.	>50
O=C(/C=C/c1ccccc1[N+](=O)[O-])N1CCN(c2ccc(F)cc2)CC1	24*	0	16	2	>50
Cc1ccc2nc(Cl)c(/C=N/Nc3nc(C)cc(C)n3)c(=O)n2c1	0	4	-9	-20	.
COc1ccc(C(=O)N/N=C/c2c(CO)cnc(C)c2O)cc1	22*	4	-9	88*	1.5*
COc1ccccc1C1CC(c2ccc(Cl)cc2)Nc2nc(N)nn21 (stereo unspecified)	18*	-1	1	4	>50
CCCC(=O)Nc1ccc(C=C(C(C)=O)C(C)=O)cc1	-1	0	0	-3	.
Clc1ccc(-c2ncc3ccccn23)cc1	26*	.	21	.	>50
CCC(=O)NCCNc1nc2cc(C)c(C)cc2cc1C#N	34*	10	6	47	14*
Cc1ccc(S(=O)(=O)NCCN(CCNS(=O)(=O)c2ccc(C)cc2)S(C)(=O)=O)cc1	21*	-4	0	-3	>50
Cc1ccc(S(=O)(=O)NCCc2cn3nc(C)c(C)nc3n2)cc1C	20*	.	.	.	26*
Clc1ccccc1-c1ncc2ccccn12	1	1	2	10	.
CC1(C)CC(=O)CC(=Nc2ccc3[nH]c(=O)[nH]c3c2)C1	29*	0	-2	3	>50
COC(=O)Cc1c(C)c2cc(Cl)c(OC(=O)c3ccco3)cc2oc1=O	47*	98*	102*	141*	21*
COc1ccc(-n2c(N)c(C(=O)NCc3ccco3)c3nc4ccccc4nc32)cc1OC	17*	0	13	15	33*
COc1ccccc1C1/C(=C(\O)c2ccc3c(c2)OCCO3)C(=O)C(=O)N1CCCn1ccnc1 (stereo unspecified)	-1	.	.	.	.
OCCN(CCO)c1ncnc2c1sc1nc(N3CCOCC3)c3c(c12)CCCC3	1	0	1	-5	.
Cc1ccc(NC(=O)CCSc2nc(C)cc(C)n2)cc1	0	2	-14	-2	.
Cc1ccc(C2CC(c3ccc(Br)cc3)=NN2C(=O)CSC2=NN3CCCC(=O)N=C3S2)cc1 (stereo unspecified)	2	.	.	.	.
CCCCN(C)C(=O)c1cccc(OC2CCN(CC(C)(C)C)CC2)c1	17*	.	.	.	>50
SMILES	RanGTP-Imp inh	Runt-CBFb FRET	Hck-Nef inh	Runt-SMMHC FRET	YIC counter
COc1cc(C(=O)NCCCNc2nc3cc(C)cc(C)c3cc2C#N)cc(OC)c1OC	21*	.	19	73*	28*
COc1ccc(S(=O)Cc2ccc(C(=O)NC3CC3)o2)cc1 (stereo unspecified)	39*	.	.	.	>50
CCCn1nc(NS(C)(=O)=O)c2cc3cccc(C)c3nc21	1	-8	3	-26	.
COc1ccc(-c2cc(C(=O)O)nc3ccc4ccccc4c23)cc1OC	18*	0	20	6	>50
O=C(NC(=S)N1CCN(c2nc(-c3ccccc3)cs2)CC1)c1cncc(Br)c1	3	.	12	.	.
NS(=O)(=O)c1ccc(NS(=O)(=O)c2ccc(NC(=O)C3CC3)cc2)cc1	1	.	.	.	.
COc1cccc(-c2coc3c(C)c4oc(=O)c(CC(=O)O)c(C)c4cc23)c1	24*	.	.	.	>50
O=c1cn[nH]c2ccccc12	21*	2	7	-10	>50
COC(=O)c1ccc(-c2sc3nc(N4CCOCC4)c4c(c3c2N)CCCC4)o1	10	6	2	-1	.
